Series [1] deals with Human immunodeficiency virus type 1 integrase (Human immunodeficiency virus 1, UniProt Q7ZJM1). Kind of series: Inhibition of HIV1 integrase expressed in Escherichia coli assessed as strand transfer activity by scintillation proximity assay. The essentials: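 His6-tagged full-length HIV-1 IN (mutant) was preincubated 15 min at 22 °C with biotinylated U5 LTR donor DNA on streptavidin SPA beads, then [3H]-thymidine target DNA was added. Final: 2 pmol donor, 246 nM IN, 50 nM target, pH 7.2 MOPS, 4 mM MgCl2, 1% DMSO. Ran 50 min at 37 °C, stopped with EDTA/NaOH/CsCl, quench-corrected counts. IC50 from 4-parameter logistic fit, 2-3 replicates per concentration.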
On the technique in general: In a scintillation proximity assay essentially only radioactivity close to the scintillant gives light.

Series [2] deals with Human immunodeficiency virus 1. Kind of series: Antiviral activity against HIV1 RF in human CEM-SS cells assessed inhibition of virus-induced cytopathic effect by XTT assay. It counts as functional, organism-based. Conditions: Human immunodeficiency virus 1, RF; call rule not given here. The essentials: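 CEM-SS cells (2×10^4/well) were infected with HIV-1 RF at an MOI giving 90% cell death by day 6. Compounds, in half-log dilutions with ≥2 replicate wells, were added at seeding before infection. On day 6, XTT/phenazine methosulfate was added for 4 h and read at A450. EC50 is the concentration restoring formazan to 50% of uninfected, compound-free cells.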
Background: Protection from cytopathic effect is a common read-out in antiviral testing.

Series [3] can be described thus: Cytotoxicity against human CEM-SS cells by XTT assay. The series is classed as cell-based. The essentials:
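Uninfected CEM-SS cells (2×10^4/well) were exposed for 6 days to half-log compound dilutions (≥2 replicate wells) added at seeding. Viability was read by XTT formazan (4 h, A450). CC50 was derived from the drop in formazan versus uninfected, compound-free cells.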

Series [4] is described as follows: Metabolic stability in human hepatocytes assessed as extraction ratio after 4 hrs. The series is classed as ADME, cell-based, Hepatocyte.
Series [5] is described as follows: Metabolic stability in human liver microsomes assessed as extraction ratio after 4 hrs in presence of NADPH. The series is classed as ADME, Microsome. In general terms: Liver microsomes are a subcellular fraction often used to study metabolism.
Series [6] in a line: Mutagenic activity in Salmonella Typhimurium TA100 by Biolum Ames test in presence of metabolizing enzyme. It counts as toxicity. Conditions: salmonella enterica subsp. enterica serovar typhimurium.
Series [7] is described as follows: Mutagenic activity in Salmonella Typhimurium TA98 by Biolum Ames test in presence of metabolizing enzyme. The series is classed as toxicity. Conditions: salmonella enterica subsp. enterica serovar typhimurium.
The nature of series [8]: Mutagenic activity in Salmonella Typhimurium TA98 by Biolum Ames test. The note with it: salmonella enterica subsp. enterica serovar typhimurium. The series is classed as toxicity.
Series [9] is described as follows: Mutagenic activity in Salmonella Typhimurium TA100 by Biolum Ames test. It counts as toxicity. The note with it: salmonella enterica subsp. enterica serovar typhimurium.

The text below walks through data of ChEMBL document CHEMBL1154670, “Azaindole hydroxamic acids are potent HIV-1 integrase inhibitors” (J Med Chem, 2009).

As a reminder, the IC50 is the midpoint of a concentration-inhibition curve. What is called EC50 is the concentration at which the effect is half-maximal. What is called CC50 is the concentration at which the toxic effect on the cells reaches its halfway point.

Sequence of Human immunodeficiency virus type 1 integrase (Q7ZJM1 whole entry): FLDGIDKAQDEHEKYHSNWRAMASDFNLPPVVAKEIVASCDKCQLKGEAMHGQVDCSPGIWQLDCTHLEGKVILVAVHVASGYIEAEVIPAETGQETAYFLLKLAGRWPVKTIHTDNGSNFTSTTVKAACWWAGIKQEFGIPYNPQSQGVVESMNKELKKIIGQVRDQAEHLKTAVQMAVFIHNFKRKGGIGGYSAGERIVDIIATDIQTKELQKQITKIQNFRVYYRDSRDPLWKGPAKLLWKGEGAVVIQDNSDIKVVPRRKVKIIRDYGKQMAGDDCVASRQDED

In the case of `O=C(O)c1cc2ccn(Cc3cccc(Cl)c3Cl)c2cn1`, the half-maximal inhibitory concentration (IC50) in series [1] was 5.42 µM.

With `O=C(NO)c1cc2ccn(Cc3cccc(Cl)c3Cl)c2cn1`, the half-inhibitory concentration (IC50) in [1] stood at 0.442 µM. For the same molecule, it took 0.035 µM to reach a half-maximal effect in series [2] (EC50). For the same molecule, the 50% cytotoxic concentration (CC50) in series [3] is more than 320 µM.

For `CC(C)N(O)C(=O)c1cc2ccn(Cc3ccc(F)cc3)c2cn1`, the IC50 in series [1] was determined as 8 µM. The hepatic extraction ratio at 4 h in series [4] is 0.93. This molecule also gave an EC50 in series [2] of 3.5 µM. Moreover, in series [3], the CC50 was determined as 36 µM.

For the molecule `O=C(NO)c1cc2ccn(Cc3cccc(Cl)c3F)c2cn1`, the concentration for half-maximal inhibition (IC50) in series [1] came to 0.102 µM. In series [2], this molecule displayed a concentration giving a half-maximal response (EC50) of 0.008 µM. This molecule also had a cytotoxic concentration (CC50) in [3] of more than 320 µM.

`O=C(NO)c1cc2ccn(Cc3c(F)ccc(Cl)c3F)c2cn1`: in [1], the IC50 was 0.131 µM. This molecule returned an EC50 in series [2] of 0.007 µM. In [3], this molecule registered a half-maximal cytotoxic concentration (CC50) of more than 1 µM.

With `O=C(O)c1cc2ccn(Cc3cc(Cl)cs3)c2cn1`, the IC50 in [1] came to 3.2 µM.

With `O=C(NO)c1cc2ccn(Cc3cccc(CO)n3)c2cn1`, the IC50 in [1] amounted to 5.73 µM. It took 0.73 µM to reach a half-maximal effect in series [2] (EC50). Also, the CC50 in series [3] is more than 10 µM.

For the molecule `CONC(=O)c1cc2ccn(Cc3ccc(F)cc3F)c2cn1`, the IC50 in series [1] came out at 0.356 µM. The hepatic extraction ratio at 4 h in series [4] amounted to 1; in [5], 0.68. In addition, in series [2], the EC50 is 0.021 µM. The molecule also yielded a CC50 in series [3] of more than 320 µM.

`O=C(NO)c1cc2ccn(Cc3ccc(F)cc3)c2cn1`: the 50% inhibitory concentration (IC50) in [1] amounted to 0.137 µM. For the same molecule, the hepatic extraction ratio at 4 h in series [4] was found to be 0.92. Further, in series [2], it took 0.009 µM to reach a half-maximal effect (EC50). Further, the CC50 in [3] was found to be 159 µM.

In the case of `N#Cc1cc(F)ccc1Cn1ccc2cc(C(=O)NO)ncc21`, the half-inhibitory concentration (IC50) in series [1] is 0.812 µM. Moreover, the EC50 in series [2] was determined as 0.12 µM. For the same molecule, in series [3], the CC50 was more than 10 µM.

Turning to `N#Cc1ccc(Cn2ccc3cc(C(=O)NO)ncc32)cc1`, the IC50 in series [1] is more than 10 µM. In [2], the EC50 was determined as 1.2 µM. The cytotoxic concentration (CC50) in series [3] is more than 10 µM.

For `NC(=O)c1cc(F)ccc1Cn1ccc2cc(C(=O)NO)ncc21`, the 50% inhibitory concentration (IC50) in series [1] came out at 1.3 µM. The same molecule registered a concentration giving a half-maximal response (EC50) in series [2] of 0.055 µM. For the same molecule, the cytotoxic concentration (CC50) in series [3] was more than 10 µM.

For `O=C(c1cc2ccn(Cc3ccc(F)cc3)c2cn1)N(O)Cc1ccccc1`, the IC50 in series [1] came to 23 µM. Moreover, the hepatic extraction ratio at 4 h in series [4] is 1. For the same molecule, in [2], the concentration giving a half-maximal response (EC50) was found to be 0.33 µM. Moreover, the CC50 in [3] was more than 320 µM.

Consider `CN(O)C(=O)c1cc2ccn(Cc3ccc(F)cc3)c2cn1`, for which the IC50 in series [1] amounted to 0.25 µM. Moreover, the CC50 in series [3] came to 200 µM.

Take `O=C(O)c1cc2ccn(Cc3ccccc3F)c2cn1`: the concentration for half-maximal inhibition (IC50) in series [1] is more than 50 µM.

As to `O=C(O)c1cc2ccn(Cc3ccc(F)cc3F)c2cn1`, in [1], the half-inhibitory concentration (IC50) is 3.5 µM.

On to `NC(=O)c1cccc(Cn2ccc3cc(C(=O)NO)ncc32)c1`, for which, in series [1], the IC50 came to 1.72 µM. This molecule had a concentration for a half-maximal effect (EC50) in series [2] of 0.53 µM. The CC50 in [3] is more than 10 µM.

As for `O=C(O)c1cc2ccn(Cc3cccc(Cl)c3F)c2cn1`, in [1], the IC50 came to 0.95 µM.

Consider `O=C(O)c1cc2ccn(Cc3c(F)cc(Cl)cc3F)c2cn1`, for which the IC50 in series [1] was determined as 1.19 µM.

On to `O=C(O)c1cc2ccn(Cc3ccc(F)c(F)c3F)c2cn1`, for which the IC50 in series [1] is 3.69 µM.

For `CON(C)C(=O)c1cc2ccn(Cc3ccc(F)cc3F)c2cn1`, in series [1], the 50% inhibitory concentration (IC50) is more than 50 µM. The hepatic extraction ratio at 4 h in series [4] and in [5] was 1 throughout. Besides, the EC50 in series [2] was more than 10 µM. The molecule also had a CC50 in series [3] of more than 10 µM.

For the molecule `NC(=O)c1cc(Cn2ccc3cc(C(=O)NO)ncc32)ccc1F`, the IC50 in series [1] was determined as 0.608 µM. The same molecule came in with an EC50 in [2] of 0.058 µM. The cytotoxic concentration (CC50) in series [3] was more than 10 µM.

With `O=C(NO)c1cc2ccn(Cc3ccc(F)cc3F)c2cn1`, the result in series [6], in series [7], in series [8] and in series [9] was Active. Moreover, the 50% inhibitory concentration (IC50) in series [1] came to 0.084 µM. Also, the hepatic extraction ratio at 4 h in series [4] is 0.9; in [5], less than 0.26. In [2], this molecule yielded a 50% effective concentration (EC50) of 0.008 µM. This molecule had a CC50 in series [3] of more than 320 µM.

Regarding `O=C(NO)c1cc2ccn(Cc3ccccn3)c2cn1`, the IC50 in [1] was 0.779 µM. For the same molecule, the EC50 in [2] was found to be 0.088 µM. Also, the CC50 in series [3] was more than 10 µM.

For the molecule `CCCN(O)C(=O)c1cc2ccn(Cc3ccc(F)cc3)c2cn1`, in series [1], the 50% inhibitory concentration (IC50) came to 0.618 µM. Besides, the hepatic extraction ratio at 4 h in series [4] turned out to be 0.96. Also, the midpoint of the response in [2], the EC50, lay at 0.35 µM. This molecule also showed a CC50 in [3] of 26 µM.

For `CC(C)CN(O)C(=O)c1cc2ccn(Cc3ccc(F)cc3)c2cn1`, the half-maximal inhibitory concentration (IC50) in series [1] was 1.7 µM. In addition, the hepatic extraction ratio at 4 h in [4] amounted to 0.95. The same molecule gave a 50% effective concentration (EC50) in series [2] of 1.4 µM. Half-maximal cytotoxicity in series [3] (CC50) was put at 102 µM.

For the molecule `CN(O)C(=O)c1cc2ccn(Cc3ccc(F)cc3F)c2cn1`, the Activity entry in series [6], in series [7], in series [8] and in series [9] was “Not Active” throughout. In addition, in series [1], the IC50 is 0.25 µM. The hepatic extraction ratio at 4 h was 1 in series [4] and less than 0.36 in [5]. This molecule also displayed an EC50 in series [2] of 0.032 µM. In [3], this molecule had a CC50 of 135 µM.

For the molecule `O=C(c1cc2ccn(Cc3ccc(F)cc3)c2cn1)N(O)CCCO`, in [1], the half-maximal inhibitory concentration (IC50) came to 0.804 µM. Moreover, the hepatic extraction ratio at 4 h in [4] stood at 0.95. The same molecule returned an EC50 in [2] of 0.3 µM. This molecule also had a half-maximal cytotoxic concentration (CC50) in series [3] of 77 µM.

Turning to `O=C(NO)c1cc2ccn(Cc3ccc(Cl)s3)c2cn1`, the 50% inhibitory concentration (IC50) in [1] is 0.387 µM. This molecule also gave a concentration for a half-maximal effect (EC50) in series [2] of 0.02 µM. Besides, the CC50 in [3] is more than 10 µM.

Consider `O=C(O)c1cc2ccn(Cc3ccc(F)cc3)c2cn1`, for which, in [1], the 50% inhibitory concentration (IC50) came out at 7.35 µM.

`NC(=O)c1ccc(Cn2ccc3cc(C(=O)NO)ncc32)cc1`: the IC50 in series [1] is more than 10 µM. In addition, the half-maximal effective concentration (EC50) in series [2] was more than 10 µM. The 50% cytotoxic concentration (CC50) in [3] is more than 10 µM.

Consider `N#Cc1cccc(Cn2ccc3cc(C(=O)NO)ncc32)c1`, for which, in series [1], the IC50 was 1.62 µM. The EC50 in series [2] is 0.5 µM. For the same molecule, the CC50 in series [3] was more than 10 µM.
